Assays:
HUVEC = experiment: Antiproliferative activity against human HUVECs after 48 hrs; assay type: cell-based
Procedure, shortened: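 HUVEC kept in EGM, plated at 5000 cells/well and left to attach overnight. Cells were exposed to increasing drug concentrations for 48 h at 37 °C. DNA synthesis was read by colorimetric BrdU ELISA. Each concentration was run in triplicate in at least two independent experiments, reported as mean ±SD.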

MCF7 = experiment: Antiproliferative activity against human MCF7 cells after 8 to 10 days relative to 2-methoxyestradiol; assay type: functional
Procedure, shortened: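 Estrogen-dependent MCF-7 cells (passage 60–90) plated at 20–30,000 cells/well and left overnight. Cells were washed and starved 3 days in phenol red-free IMEM with 2% charcoal-dextran-stripped FBS, then treated with increasing concentrations in the same medium, refreshed every 2–3 days. Cells were Coulter-counted after 8 or 10 days. Triplicates in at least two independent experiments; stimulation index relative to 2-methoxyestradiol (1.00).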

MDA-MB-231 = experiment: Antiproliferative activity against human MDA-MB-231 cells after 48 hrs; assay type: functional, cell-based; details: MDA-MB-231, 48 h
Procedure, shortened: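 MDA-MB-231 cells kept in DMEM with 10% FBS, 2 mM L-glutamine and penicillin/streptomycin, plated at 2000 cells/well and left to attach overnight. Cells were exposed to increasing concentrations for 48 h. Proliferation was read as DNA synthesis by colorimetric BrdU ELISA. Triplicates in at least two independent experiments, reported as mean ±SD.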

Row | Structure (SMILES) | IC50 (HUVEC) | Activity (MCF7) | IC50 (MDA-MB-231)
1 | COc1cc2c(cc1O)CC[C@@H]1[C@@H]2CC[C@]2(C)[C@@H](O)[C@H](CO)C[C@@H]12 | 2.92 µM | 0.93 | 4.26 µM
2 | CCC[C@@H]1C[C@H]2[C@@H]3CCc4cc(O)c(OC)cc4[C@H]3CC[C@]2(C)[C@H]1O | 6.55 µM | 0.83 | 35.1 µM
3 | CCCC[C@H]1C[C@H]2[C@@H]3CCc4cc(O)c(OC)cc4[C@H]3CC[C@]2(C)[C@H]1O | 8.17 µM | 0.82 | 37.9 µM
4 | CCCC[C@@H]1C[C@H]2[C@@H]3CCc4cc(O)c(OC)cc4[C@H]3CC[C@]2(C)[C@H]1O | 18.2 µM | 0.73 | 27.9 µM
5 | COc1cc2c(cc1O)CC[C@@H]1[C@@H]2CC[C@]2(C)[C@@H](O)[C@H](CC(C)C)C[C@@H]12 | 7.15 µM | 0.41 | 38.3 µM
6 | COc1cc2c(cc1O)CC[C@@H]1[C@@H]2CC[C@]2(C)[C@@H](O)[C@H](C)C[C@@H]12 | 0.35 µM | 2.07 | 0.74 µM
7 | COc1cc2c(cc1O)CC[C@@H]1[C@@H]2CC[C@]2(C)[C@@H](O)[C@H](CN(C)C)C[C@@H]12 | 36.8 µM | 1.43 | 22.7 µM
8 | CC[C@@H]1C[C@H]2[C@@H]3CCc4cc(O)c(OC)cc4[C@H]3CC[C@]2(C)[C@H]1O | 1.35 µM | 1.09 | 3.59 µM
9 | CCC[C@H]1C[C@H]2[C@@H]3CCc4cc(O)c(OC)cc4[C@H]3CC[C@]2(C)[C@H]1O | 17.1 µM | 0.93 | 45.1 µM
10 | COc1cc2c(cc1O)CC[C@@H]1[C@@H]2CC[C@]2(C)[C@@H](O)[C@@H](C)C[C@@H]12 | 2.26 µM | 1.62 | 2.4 µM
11 | COc1cc2c(cc1O)CC[C@@H]1[C@@H]2CC[C@]2(C)[C@@H](O)[C@@H](CO)C[C@@H]12 | 6.36 µM | 1.14 | 6.09 µM
12 | COc1cc2c(cc1O)CC[C@@H]1[C@@H]2CC[C@]2(C)[C@@H](O)CC[C@@H]12 [2-METHOXYESTRADIOL] | 0.84 µM |  | 1 µM

From ChEMBL document CHEMBL1137562, “Synthesis and structure-activity relationships of 16-modified analogs of 2-methoxyestradiol” (Bioorg Med Chem, 2007)
